Experimental findings from PubChem BioAssay AID651740 (Broad Institute, 2012) are described below.

About 1,200 (21%) of roughly 5,600 compounds were called active. Another 3% or so got no clear call; they are omitted. A selection follows. Values without a mark were called inactive.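 The calls were made as follows: active = mean inhibition above about 95%, with at least 55% of replicates also reaching it (limit read from the data); inconclusive = meets just one of the two conditions; inactive = meets neither condition.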

The inhibition is the change of the read-out against control, counted positive when it falls.

The assay is described as follows: Trypanosoma cruzi growth blockers in host fibroblasts – NIH3T3 host cells, beta-gal parasites, cherry-pick, set 2, confirmation (AID 651740).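 Also: plate controls were neutral control median for no effect and positive control median for full effect.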 To be noted: T. cruzi beta-gal in NIH3T3, GalScreen luminescence, 90 h; at 2.09 µM; hits give high values. The gist of the method:
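Material: T. cruzi Tulahuen C4 (beta-gal) in NIH/3T3 cells; input: 5,000 host cells per well; incubation: ≥90 h co-culture with compound, 60 min detection reagent; signal: luminescence, GalScreen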
As for `C[C@@H]1CN([C@H](C)CO)C(=O)c2cc(NC(=O)Nc3ccc(F)cc3)ccc2O[C@@H](C)CCCCO[C@@H]1CN(C)CC1CCCCC1`, the inhibition was 104% (active).

For the compound `N#Cc1ccc(-c2ccc3c(c2)[C@@H]2[C@@H](CCN2C(=O)Cc2ccncc2)[C@@H](CO)N3)cc1`, the inhibition is 54.9%.

Consider `C[C@@H]1CN([C@H](C)CO)C(=O)c2cc(NS(=O)(=O)c3cccs3)ccc2O[C@@H](C)CCCCO[C@@H]1CN(C)S(=O)(=O)c1ccc(Cl)cc1`, for which the inhibition was 63.6%.

Turning to `COc1ccc(S(=O)(=O)N(C)C[C@H]2Oc3c(NC(=O)Nc4cccc5ccccc45)cccc3C(=O)N([C@@H](C)CO)C[C@H]2C)cc1`, the inhibition was 90.2%.

Regarding `O=C(Nc1cccc(F)c1)N1CCCCN2[C@H](CO)[C@H](c3ccc(C#CC4CC4)cc3)[C@@H]2C1`, the inhibition is 89.3%.

On to `CN(C)C(=O)c1ccc(-c2ccc([C@@H]3[C@H](CO)N4CCCCN(S(C)(=O)=O)C[C@@H]34)cc2)cc1`, for which the inhibition was 17.3%.

On to `CCCC#Cc1ccc2c(c1)O[C@@H](CN(C)C(=O)c1ccccc1F)[C@H](C)CN([C@H](C)CO)S2(=O)=O`, for which the inhibition is 19.4%.

As to `O=S(=O)(Cc1ccccc1)N1CCCCN2[C@@H](CO)[C@@H](c3ccc(-c4ccc(F)cc4)cc3)[C@@H]2C1`, the inhibition was 104% (active).

As to `O=C(Nc1ccccc1)N1CCCCN2[C@H](CO)[C@@H](c3ccc(C#Cc4ccccn4)cc3)[C@H]2C1`, the inhibition is 39.3%.

Turning to `C[C@@H]1CN([C@@H](C)CO)C(=O)c2cc(NC(=O)Nc3cccc4ccccc34)ccc2O[C@@H](C)CCCCO[C@H]1CN(C)Cc1ccccc1`, the inhibition is 94.8%.

Turning to `C[C@H](O)C#Cc1ccc([C@H]2[C@H]3CN(S(=O)(=O)Cc4ccccc4)CCCCN3[C@H]2CO)cc1`, the inhibition was 11.7%.

As to `C[C@@H]1CN([C@H](C)CO)C(=O)c2cc(C#CC3CCCCC3)cnc2O[C@@H]1CN(C)C(=O)NC1CCCC1`, the inhibition was 66.9%.

Regarding `COc1ccc(S(=O)(=O)N2CCCCN3[C@H](CO)[C@@H](c4ccc(C#CC(C)C)cc4)[C@H]3C2)cc1`, the inhibition was 79.7%.

As for `O=C(Nc1ccc(Cl)cc1)N[C@@H]1CC[C@@H](CCNC(=O)c2ccccc2F)O[C@H]1CO`, the inhibition was 36.4%.

As for `C[C@@H]1CN([C@@H](C)CO)C(=O)c2cc(C#CC3CCCCC3)cnc2O[C@H]1CN(C)S(=O)(=O)c1ccccc1`, the inhibition was 85.8%.

Turning to `C[C@@H]1CN([C@H](C)CO)S(=O)(=O)c2ccc(C#CC3CCCC3)cc2O[C@@H]1CN(C)Cc1cccnc1`, the inhibition is 60.2%.

As for `C/C=C/c1ccc([C@H]2[C@@H](CNC(C)C)N(c3nc(CC)cs3)[C@H]2CO)cc1`, the inhibition is 89.5%.

`C[C@@H]1CN([C@H](C)CO)S(=O)(=O)c2ccc(C3=CCCC3)cc2O[C@H]1CN(C)Cc1ccccc1F`: the inhibition is 73.8%.

Take `N#C[C@H]1[C@@H](c2ccc(C3=CCCCC3)cc2)[C@@H](CO)N1C(=O)NC1CCCCC1`: the inhibition was 59.4%.

Regarding `C[C@@H]1CN([C@H](C)CO)C(=O)c2cccc(NC(=O)c3ccc(-c4nccs4)cc3)c2O[C@@H]1CN(C)C(=O)Nc1ccc(C(F)(F)F)cc1`, the inhibition was 53%.

Take `O=C(C[C@@H]1C[C@@H]2c3cc(NC(=O)c4ccc5c(c4)OCO5)ccc3O[C@@H]2[C@@H](CO)O1)NCc1ccc(Cl)cc1`: the inhibition was -3.27%.

Consider `COc1ccc(CN(C)C[C@H]2Oc3ccc(NS(=O)(=O)c4ccc(Cl)cc4)cc3CC(=O)N([C@@H](C)CO)C[C@H]2C)cc1`, for which the inhibition was 33.6%.

On to `O=C(c1ccccn1)N1CC[C@@H]2[C@H]1c1cc(-c3ccccc3)ccc1N[C@@H]2CO`, for which the inhibition was 110% (active).

As to `O=S(=O)(c1ccccc1)N1CC[C@@H]2[C@@H](CO)Nc3ccc(-c4ccccc4F)cc3[C@@H]21`, the inhibition is 98.3% (active).

Turning to `COc1ccccc1C#Cc1ccc([C@@H]2[C@H](CO)N3CCCCN(C(=O)C4CCCC4)C[C@@H]23)cc1`, the inhibition is 98.1% (active).

Regarding `COc1ccc(NC(=O)N(C)C[C@@H]2OCCCC[C@@H](C)Oc3ccc(NS(=O)(=O)c4ccc(Cl)cc4)cc3C(=O)N([C@H](C)CO)C[C@H]2C)cc1`, the inhibition was 44.3%.

As to `O=C(c1cnccn1)N1CC[C@@H]2[C@H](CO)Nc3ccc(-c4cccc(F)c4)cc3[C@@H]21`, the inhibition was 87.3%.

Turning to `CCCC#Cc1ccc2c(c1)O[C@H](CN(C)C(=O)CC)[C@@H](C)CN([C@H](C)CO)S2(=O)=O`, the inhibition was 38.5%.

On to `O=C(NCC1CCCCC1)[C@H]1[C@H](CO)[C@H]2Cn3c(cccc3=O)[C@H]2N1C(=O)CC1CC1`, for which the inhibition is 30.6%.

Regarding `Cc1ccccc1S(=O)(=O)N1CC[C@H]2[C@H](CO)Nc3ccc(-c4cccc(F)c4)cc3[C@H]21`, the inhibition was 93.1%.

Regarding `C[C@@H]1CN([C@H](C)CO)C(=O)c2cc(NC(=O)Nc3ccc(F)cc3)ccc2O[C@@H](C)CCCCO[C@H]1CN(C)Cc1ccc(Cl)c(Cl)c1`, the inhibition was 114% (active).

As for `O=C(CN1CCOCC1)N1CCCCN2[C@@H](CO)[C@H](c3ccc(/C=C/c4ccccc4)cc3)[C@@H]2C1`, the inhibition was 25.9%.

For `C[C@H](CO)N1C[C@H](C)[C@H](CN(C)Cc2cccnc2)Oc2cc(C#CC3CCCC3)ccc2S1(=O)=O`, the inhibition was 82.9%.

As to `CC(=O)N1CC[C@@H]2[C@H](CO)Nc3ccc(C#Cc4ccccc4F)cc3[C@@H]21`, the inhibition was 14.9%.

Regarding `CC(C)CC#Cc1ccc2c(c1)O[C@H](CN(C)S(=O)(=O)c1cccc(F)c1)[C@@H](C)CN([C@@H](C)CO)S2(=O)=O`, the inhibition is 110% (active).

`COc1ccccc1NC(=O)N1CCCCN2[C@H](C1)[C@H](c1ccc(-c3ccccc3)cc1)[C@@H]2CO`: the inhibition is 65%.

With `C[C@@H]1CN([C@H](C)CO)S(=O)(=O)c2ccc(C#CC3CCCC3)cc2O[C@@H]1CN(C)C(=O)Cc1ccncc1`, the inhibition is 66.3%.

Turning to `CN1C(=O)c2cc(NC(=O)Nc3ccccc3F)ccc2OC[C@H]2O[C@H](CC(=O)NCc3ccc(-c4ccccc4)cc3)CC[C@H]21`, the inhibition was 104% (active).

For the compound `CCC(=O)N1CCCCN2[C@H](C1)[C@@H](c1ccc(/C=C/c3ccccc3)cc1)[C@@H]2CO`, the inhibition was 62.7%.

For the compound `Cc1noc(C)c1S(=O)(=O)N(C)C[C@H]1Oc2ccc(N(C)C)cc2CC(=O)N([C@H](C)CO)C[C@@H]1C`, the inhibition is -7.54%.

In the case of `O=C(Nc1cc(Cl)cc(Cl)c1)N[C@H]1CC[C@@H](CCNS(=O)(=O)c2cccc(F)c2)O[C@H]1CO`, the inhibition is 2.51%.

On to `COc1ccc(S(=O)(=O)Nc2ccc3c(c2)C(=O)N([C@@H](C)CO)C[C@H](C)[C@@H](CN(C)Cc2ccc(C(F)(F)F)cc2)O3)cc1`, for which the inhibition was 58.4%.

Take `OC[C@@H]1[C@H](c2ccc(C#CC3CC3)cc2)[C@@H]2CN(CCC(F)(F)F)CCCCN12`: the inhibition is 78.6%.

Consider `Cc1noc(C)c1S(=O)(=O)Nc1ccc2c(c1)C(=O)N([C@@H](C)CO)C[C@H](C)[C@@H](CN(C)C(=O)Nc1cccc3ccccc13)OCCCC[C@H](C)O2`, for which the inhibition was 42.4%.

For `C[C@@H]1CCCCO[C@H](CN(C)Cc2ccc(C(F)(F)F)cc2)[C@H](C)CN([C@H](C)CO)C(=O)c2cc(NC(=O)Nc3ccc(F)cc3)ccc2O1`, the inhibition is 117% (active).

In the case of `C[C@@H]1CCCCO[C@@H](CN(C)CC2CC2)[C@H](C)CN([C@H](C)CO)C(=O)c2cc(NC(=O)C3CCCCC3)ccc2O1`, the inhibition was 89.3%.

Turning to `C[C@H](CO)N1C[C@H](C)[C@@H](CN(C)Cc2ccncc2)Oc2cc(Br)ccc2S1(=O)=O`, the inhibition was 92.7%.

As to `O=C(c1ccc(F)cc1)N1CCCCN2[C@H](C1)[C@@H](c1ccc(C#CC3(O)CCCC3)cc1)[C@@H]2CO`, the inhibition is 2.53%.

For the compound `CNC[C@H]1OCCCC[C@@H](C)Oc2ccc(NS(C)(=O)=O)cc2C(=O)N([C@H](C)CO)C[C@H]1C`, the inhibition is -9.33%.

Consider `C[C@H]1CN([C@@H](C)CO)C(=O)CCCn2cc(nn2)CO[C@H]1CN(C)C(=O)c1ccccc1`, for which the inhibition was -12.4%.

In the case of `C[C@H]1CCCCO[C@H](CN(C)Cc2ccc(C(F)(F)F)cc2)[C@@H](C)CN([C@@H](C)CO)C(=O)c2cc(NC(=O)C3CCCCC3)ccc2O1`, the inhibition is 111% (active).

On to `C[C@@H]1CN([C@H](C)CO)S(=O)(=O)c2ccc(C#Cc3ccncc3)cc2O[C@@H]1CN(C)S(=O)(=O)c1ccc(F)cc1`, for which the inhibition is 22.2%.

As to `COc1cccc(S(=O)(=O)N2C[C@@H](O)COC[C@@H]3O[C@H](CC(=O)Nc4ccccc4)CC[C@H]32)c1`, the inhibition was 1.83%.

In the case of `COc1cccc(C#Cc2ccc([C@@H]3[C@H](C#N)N[C@H]3CO)cc2)c1`, the inhibition was 97.1% (active).

`OC[C@H]1[C@H](c2ccc(-c3cccc(F)c3)cc2)[C@@H]2CN(Cc3cncnc3)CCCCN12`: the inhibition was 60.7%.

`CC(C)CC#Cc1ccc2c(c1)O[C@H](CN(C)Cc1ccncc1)[C@H](C)CN([C@H](C)CO)S2(=O)=O`: the inhibition was 89.4%.

For `C[C@@H]1CCCCO[C@H](CN(C)Cc2ccc(Cl)c(Cl)c2)[C@H](C)CN([C@@H](C)CO)C(=O)c2cc(NC(=O)C3CCCCC3)ccc2O1`, the inhibition was 110% (active).

Take `CCCNC(=O)N1[C@@H]2c3cccc(=O)n3C[C@H]1[C@H](CO)[C@H]2C(=O)NCC(F)(F)F`: the inhibition was 23.3%.
